Laboratory results reported in ChEMBL document CHEMBL5329146, “Thiourea derivatives containing 4-arylthiazoles and d-glucose moiety: design, synthesis, antimicrobial activity evaluation, and molecular docking/dynamics simulations” (RSC Med Chem, 2023).
pIC50: −log10 of the molar value. In brackets after ≈: the same amount, converted by molar mass.

Key:
Salmonella typhimurium = experiment: Antibacterial activity against Salmonella typhimurium assessed as inhibition of visible bacterial growth incubated for 18 to 20 hrs by microbroth dilution method; assay type: functional, Salmonella enterica subsp. enterica serovar Typhimurium; details: Salmonella enterica; time 18-20 hrs
In short: (§1)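 Inoculum was a 4–6 h broth culture adjusted to 0.5 McFarland turbidity and diluted to a final 5 × 10^5 CFU mL−1. Plates were incubated at 35 °C for 18–20 h. MIC was the lowest concentration giving complete inhibition of visible growth. Run three times.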

Clostridioides difficile = experiment: Antibacterial activity against Clostridium difficile assessed as inhibition of visible bacterial growth incubated for 18 to 20 hrs by microbroth dilution method; assay type: functional; details: time 18-20 hrs
Escherichia coli = experiment: Antibacterial activity against Escherichia coli assessed as inhibition of visible bacterial growth incubated for 18 to 20 hrs by microbroth dilution method; assay type: functional; details: time 18-20 hrs; in short: as §1
Aspergillus niger = experiment: Antifungal activity against Aspergillus niger assessed as inhibition of fungal growth incubated for 72 hrs by agar dilution method; assay type: functional
In short: (§2)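 Agar dilution on Sabouraud dextrose agar, with compound solutions at 400 down to 0.78 μg mL−1 (twofold series). Fungal suspensions containing […] were applied to agar plates serially diluted with test compound. Plates were incubated at 35 °C, and MIC was read after 72 h. Experiments were performed three times.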

Klebsiella pneumoniae = experiment: Antibacterial activity against Klebsiella pneumoniae assessed as inhibition of visible bacterial growth incubated for 18 to 20 hrs by microbroth dilution method; assay type: functional; details: time 18-20 hrs; in short: as §1
[1] = test system: Staphylococcus epidermidis; experiment: Antibacterial activity against Staphylococcus epidermidis assessed as inhibition of visible bacterial growth incubated for 18 to 20 hrs by microbroth dilution method; assay type: functional; details: time 18-20 hrs; in short: as §1
Staphylococcus aureus = experiment: Antibacterial activity against Staphylococcus aureus assessed as inhibition of visible bacterial growth incubated for 18 to 20 hrs by microbroth dilution method; assay type: functional; details: time 18-20 hrs; in short: as §1
Saccharomyces cerevisiae = experiment: Antifungal activity against Saccharomyces cerevisiae assessed as inhibition of fungal growth incubated for 72 hrs by agar dilution method; assay type: functional; in short: as §2
Candida albicans = experiment: Antifungal activity against Candida albicans assessed as inhibition of fungal growth incubated for 72 hrs by agar dilution method; assay type: functional; in short: as §2
Fusarium oxysporum = experiment: Antifungal activity against Fusarium oxysporum assessed as inhibition of fungal growth incubated for 72 hrs by agar dilution method; assay type: functional; in short: as §2
Streptococcus pneumoniae = experiment: Antibacterial activity against Streptococcus pneumoniae assessed as inhibition of visible bacterial growth incubated for 18 to 20 hrs by microbroth dilution method; assay type: functional; details: time 18-20 hrs
Bacillus subtilis = experiment: Antibacterial activity against Bacillus subtilis assessed as inhibition of visible bacterial growth incubated for 18 to 20 hrs by microbroth dilution method; assay type: functional; details: time 18-20 hrs; in short: as §1
Pseudomonas aeruginosa = experiment: Antibacterial activity against Pseudomonas aeruginosa assessed as inhibition of visible bacterial growth incubated for 18 to 20 hrs by microbroth dilution method; assay type: functional; details: time 18-20 hrs; in short: as §1
Aspergillus flavus = experiment: Antifungal activity against Aspergillus flavus assessed as inhibition of fungal growth incubated for 72 hrs by agar dilution method; assay type: functional; in short: as §2
Dihydrofolate reductase = Dihydrofolate reductase (Staphylococcus aureus, UniProt P0A017); experiment: Inhibition of Staphylococcus aureus DHFR preincubated for 5 mins followed by dihydrofolic acid addition and measured for 10 mins by absorbance based assay
Topoisomerase IV = Topoisomerase IV (Staphylococcus aureus, UniProt P0C1S7+P0C1U9); experiment: Inhibition of Staphylococcus aureus DNA topoisomerase 4 using supercoiled plasmid DNA as substrate; assay type: protein-complex assay
DNA gyrase = DNA gyrase (Staphylococcus aureus, UniProt P0A0K8+P20831); experiment: Inhibition of Staphylococcus aureus DNA gyrase incubated for 30 mins in presence of relaxed plasmid DNA by supercoiling based gel electrophoresis analysis; assay type: protein-complex assay
Chain of DNA gyrase (P0A0K8 whole entry): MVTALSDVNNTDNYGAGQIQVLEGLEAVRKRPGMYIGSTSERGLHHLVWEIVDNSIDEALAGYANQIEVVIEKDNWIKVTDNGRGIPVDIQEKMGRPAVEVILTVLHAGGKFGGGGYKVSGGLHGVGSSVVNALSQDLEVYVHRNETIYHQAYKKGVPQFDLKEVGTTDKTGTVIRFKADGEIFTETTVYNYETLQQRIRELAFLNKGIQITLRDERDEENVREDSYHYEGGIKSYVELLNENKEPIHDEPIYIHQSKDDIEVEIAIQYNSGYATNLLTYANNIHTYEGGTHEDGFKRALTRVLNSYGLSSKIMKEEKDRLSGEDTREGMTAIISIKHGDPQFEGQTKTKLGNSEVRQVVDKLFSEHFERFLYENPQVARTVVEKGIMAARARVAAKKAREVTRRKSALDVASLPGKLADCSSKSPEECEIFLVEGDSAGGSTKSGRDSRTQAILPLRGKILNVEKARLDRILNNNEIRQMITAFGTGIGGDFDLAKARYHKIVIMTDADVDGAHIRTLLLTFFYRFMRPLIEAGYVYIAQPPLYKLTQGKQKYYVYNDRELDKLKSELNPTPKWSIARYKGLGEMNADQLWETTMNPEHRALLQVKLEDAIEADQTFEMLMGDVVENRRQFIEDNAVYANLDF
Chain of DNA gyrase (P20831 whole entry): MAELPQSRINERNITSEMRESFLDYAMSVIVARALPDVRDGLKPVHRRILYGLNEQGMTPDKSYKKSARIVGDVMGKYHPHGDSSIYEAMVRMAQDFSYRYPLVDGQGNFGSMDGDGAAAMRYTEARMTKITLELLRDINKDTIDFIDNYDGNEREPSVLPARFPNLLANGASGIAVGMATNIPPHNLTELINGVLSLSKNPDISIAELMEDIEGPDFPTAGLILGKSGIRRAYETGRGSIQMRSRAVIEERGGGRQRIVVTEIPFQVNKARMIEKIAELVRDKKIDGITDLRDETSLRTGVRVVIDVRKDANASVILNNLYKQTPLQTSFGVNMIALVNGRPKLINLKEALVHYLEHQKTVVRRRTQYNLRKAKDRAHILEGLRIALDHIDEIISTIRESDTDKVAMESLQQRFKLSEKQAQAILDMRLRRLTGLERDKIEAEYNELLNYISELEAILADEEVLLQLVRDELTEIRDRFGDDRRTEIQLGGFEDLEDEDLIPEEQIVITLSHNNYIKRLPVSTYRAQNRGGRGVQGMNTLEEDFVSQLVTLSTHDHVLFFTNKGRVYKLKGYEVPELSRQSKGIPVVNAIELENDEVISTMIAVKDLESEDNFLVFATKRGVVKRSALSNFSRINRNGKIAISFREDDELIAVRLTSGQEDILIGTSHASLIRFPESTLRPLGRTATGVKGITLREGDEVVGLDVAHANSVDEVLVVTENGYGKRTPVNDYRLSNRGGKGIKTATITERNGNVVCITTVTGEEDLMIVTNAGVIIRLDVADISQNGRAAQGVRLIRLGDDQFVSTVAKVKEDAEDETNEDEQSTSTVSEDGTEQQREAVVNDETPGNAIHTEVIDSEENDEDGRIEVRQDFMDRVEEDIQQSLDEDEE

Chain of Topoisomerase IV (P0C1U9 whole entry): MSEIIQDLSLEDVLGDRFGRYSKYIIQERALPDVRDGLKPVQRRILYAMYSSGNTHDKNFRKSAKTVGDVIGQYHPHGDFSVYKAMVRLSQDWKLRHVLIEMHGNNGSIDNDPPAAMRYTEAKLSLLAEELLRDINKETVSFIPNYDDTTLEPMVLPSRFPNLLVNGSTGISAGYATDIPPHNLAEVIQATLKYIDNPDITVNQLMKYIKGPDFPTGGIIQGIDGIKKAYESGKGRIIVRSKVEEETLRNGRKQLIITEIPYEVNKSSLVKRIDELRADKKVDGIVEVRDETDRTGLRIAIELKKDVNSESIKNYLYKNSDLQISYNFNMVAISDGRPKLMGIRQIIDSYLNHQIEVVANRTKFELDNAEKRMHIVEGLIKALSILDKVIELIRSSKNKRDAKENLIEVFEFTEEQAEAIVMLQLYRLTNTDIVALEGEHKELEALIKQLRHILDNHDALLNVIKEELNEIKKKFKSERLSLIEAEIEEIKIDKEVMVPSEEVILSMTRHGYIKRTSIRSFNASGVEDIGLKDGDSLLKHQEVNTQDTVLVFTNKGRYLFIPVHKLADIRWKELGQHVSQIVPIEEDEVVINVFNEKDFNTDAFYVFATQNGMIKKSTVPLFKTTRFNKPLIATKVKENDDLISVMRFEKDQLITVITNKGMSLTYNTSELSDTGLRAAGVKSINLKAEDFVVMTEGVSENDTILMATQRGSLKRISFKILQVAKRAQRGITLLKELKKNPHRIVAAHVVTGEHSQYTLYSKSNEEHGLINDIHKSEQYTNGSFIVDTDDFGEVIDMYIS
Chain of Topoisomerase IV (P0C1S7 whole entry): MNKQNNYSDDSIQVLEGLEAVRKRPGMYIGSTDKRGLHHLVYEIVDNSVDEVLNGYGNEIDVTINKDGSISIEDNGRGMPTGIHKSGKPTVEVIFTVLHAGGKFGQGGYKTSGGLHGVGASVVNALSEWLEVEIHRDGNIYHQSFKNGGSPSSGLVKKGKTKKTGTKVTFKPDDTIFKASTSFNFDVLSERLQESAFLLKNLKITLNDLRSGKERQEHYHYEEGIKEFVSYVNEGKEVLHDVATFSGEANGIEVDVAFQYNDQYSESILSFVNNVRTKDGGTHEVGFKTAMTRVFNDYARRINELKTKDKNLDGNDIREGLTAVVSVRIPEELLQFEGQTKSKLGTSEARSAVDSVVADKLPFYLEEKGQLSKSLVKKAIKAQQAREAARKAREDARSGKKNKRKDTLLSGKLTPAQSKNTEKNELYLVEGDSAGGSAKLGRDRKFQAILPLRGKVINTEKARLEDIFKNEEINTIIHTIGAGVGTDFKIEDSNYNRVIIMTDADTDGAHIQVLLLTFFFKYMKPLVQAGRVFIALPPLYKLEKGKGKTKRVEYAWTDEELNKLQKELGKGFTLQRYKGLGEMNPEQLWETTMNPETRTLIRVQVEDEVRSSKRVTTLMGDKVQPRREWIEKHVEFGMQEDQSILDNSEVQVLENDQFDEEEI
Chain of Dihydrofolate reductase (P0A017 whole entry): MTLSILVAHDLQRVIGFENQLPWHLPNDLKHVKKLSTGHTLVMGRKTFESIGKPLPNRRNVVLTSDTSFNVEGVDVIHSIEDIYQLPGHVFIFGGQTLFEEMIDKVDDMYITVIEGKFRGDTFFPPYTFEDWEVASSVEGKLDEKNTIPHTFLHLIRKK

Compound | MIC (Salmonella typhimurium) [µg/mL] | MIC (Clostridioides difficile) [µg/mL] | MIC (Escherichia coli) [µg/mL] | MIC (Aspergillus niger) [µg/mL] | MIC (Klebsiella pneumoniae) [µg/mL] | MIC [1] [µg/mL] | MIC (Staphylococcus aureus) [µg/mL] | MIC (Saccharomyces cerevisiae) [µg/mL] | MIC (Candida albicans) [µg/mL] | MIC (Fusarium oxysporum) [µg/mL] | MIC (Streptococcus pneumoniae) [µg/mL] | MIC (Bacillus subtilis) [µg/mL] | MIC (Pseudomonas aeruginosa) [µg/mL] | MIC (Aspergillus flavus) [µg/mL] | pIC50 (Dihydrofolate reductase) | pIC50 (Topoisomerase IV) | pIC50 (DNA gyrase)
CC(=O)OC[C@H]1O[C@@H](NC(=S)Nc2nc(-c3ccc(Br)cc3)cs2)[C@H](OC(C)=O)[C@@H](OC(C)=O)[C@@H]1OC(C)=O | 0.78 (≈ 1.21 µM) | 6.25 (≈ 9.7 µM) | 1.56 (≈ 2.42 µM) | 50 (≈ 77.6 µM) | 6.25 (≈ 9.7 µM) | 25 (≈ 38.8 µM) | 12.5 (≈ 19.4 µM) | 25 (≈ 38.8 µM) | 50 (≈ 77.6 µM) | 0.78 (≈ 1.21 µM) | 50 (≈ 77.6 µM) | 3.12 (≈ 4.85 µM) | 100 (≈ 155 µM) | 3.12 (≈ 4.85 µM) | – | – | –
CC(=O)OC[C@H]1O[C@@H](NC(=S)Nc2nc(-c3ccccc3)cs2)[C@H](OC(C)=O)[C@@H](OC(C)=O)[C@@H]1OC(C)=O | 400 (≈ 707 µM) | 50 (≈ 88.4 µM) | 100 (≈ 177 µM) | 0.78 (≈ 1.38 µM) | 25 (≈ 44.2 µM) | 0.78 (≈ 1.38 µM) | 200 (≈ 354 µM) | 1.56 (≈ 2.76 µM) | 3.12 (≈ 5.52 µM) | 6.25 (≈ 11 µM) | 25 (≈ 44.2 µM) | 25 (≈ 44.2 µM) | 6.25 (≈ 11 µM) | 50 (≈ 88.4 µM) | – | – | –
CC(=O)OC[C@H]1O[C@@H](NC(=S)Nc2nc(-c3cccc([N+](=O)[O-])c3)cs2)[C@H](OC(C)=O)[C@@H](OC(C)=O)[C@@H]1OC(C)=O | 3.12 (≈ 5.12 µM) | 0.78 (≈ 1.28 µM) | 0.78 (≈ 1.28 µM) | 3.12 (≈ 5.12 µM) | 3.12 (≈ 5.12 µM) | 12.5 (≈ 20.5 µM) | 6.25 (≈ 10.2 µM) | 6.25 (≈ 10.2 µM) | 100 (≈ 164 µM) | 50 (≈ 81.9 µM) | 0.78 (≈ 1.28 µM) | 6.25 (≈ 10.2 µM) | 3.12 (≈ 5.12 µM) | 0.78 (≈ 1.28 µM) | – | – | –
CCc1ccc(-c2csc(NC(=S)N[C@@H]3O[C@H](COC(C)=O)[C@@H](OC(C)=O)[C@H](OC(C)=O)[C@H]3OC(C)=O)n2)cc1 | 100 (≈ 168 µM) | 400 (≈ 674 µM) | 12.5 (≈ 21.1 µM) | 200 (≈ 337 µM) | 50 (≈ 84.2 µM) | 6.25 (≈ 10.5 µM) | 400 (≈ 674 µM) | 400 (≈ 674 µM) | 6.25 (≈ 10.5 µM) | 400 (≈ 674 µM) | 100 (≈ 168 µM) | 0.78 (≈ 1.31 µM) | 25 (≈ 42.1 µM) | 200 (≈ 337 µM) | – | – | –
CC(=O)OC[C@H]1O[C@@H](NC(=S)Nc2nc(-c3ccc(C)cc3)cs2)[C@H](OC(C)=O)[C@@H](OC(C)=O)[C@@H]1OC(C)=O | 25 (≈ 43.1 µM) | 25 (≈ 43.1 µM) | 6.25 (≈ 10.8 µM) | 12.5 (≈ 21.6 µM) | 200 (≈ 345 µM) | 400 (≈ 690 µM) | 25 (≈ 43.1 µM) | 0.78 (≈ 1.35 µM) | 400 (≈ 690 µM) | 200 (≈ 345 µM) | 12.5 (≈ 21.6 µM) | 100 (≈ 173 µM) | 50 (≈ 86.3 µM) | 12.5 (≈ 21.6 µM) | – | – | –
COc1ccc(-c2csc(NC(=S)N[C@@H]3O[C@H](COC(C)=O)[C@@H](OC(C)=O)[C@H](OC(C)=O)[C@H]3OC(C)=O)n2)cc1[N+](=O)[O-] | 50 (≈ 78 µM) | 200 (≈ 312 µM) | 200 (≈ 312 µM) | 100 (≈ 156 µM) | 0.78 (≈ 1.22 µM) | 50 (≈ 78 µM) | 0.78 (≈ 1.22 µM) | 200 (≈ 312 µM) | 12.5 (≈ 19.5 µM) | 25 (≈ 39 µM) | 6.25 (≈ 9.76 µM) | 50 (≈ 78 µM) | 0.78 (≈ 1.22 µM) | 1.56 (≈ 2.44 µM) | 6.89 | 4.17 | 5.90
COc1ccc(-c2csc(NC(=S)N[C@@H]3O[C@H](COC(C)=O)[C@@H](OC(C)=O)[C@H](OC(C)=O)[C@H]3OC(C)=O)n2)cc1 | 6.25 (≈ 10.5 µM) | 3.12 (≈ 5.25 µM) | 3.12 (≈ 5.25 µM) | 6.25 (≈ 10.5 µM) | 1.56 (≈ 2.62 µM) | 100 (≈ 168 µM) | 1.56 (≈ 2.62 µM) | 12.5 (≈ 21 µM) | 0.78 (≈ 1.31 µM) | 12.5 (≈ 21 µM) | 3.12 (≈ 5.25 µM) | 400 (≈ 672 µM) | 12.5 (≈ 21 µM) | 6.25 (≈ 10.5 µM) | 6.77 | 4.10 | 5.86
CC(=O)OC[C@H]1O[C@@H](NC(=S)Nc2nc(-c3ccc(Cl)cc3)cs2)[C@H](OC(C)=O)[C@@H](OC(C)=O)[C@@H]1OC(C)=O | 12.5 (≈ 20.8 µM) | 12.5 (≈ 20.8 µM) | 50 (≈ 83.3 µM) | 25 (≈ 41.7 µM) | 12.5 (≈ 20.8 µM) | 3.12 (≈ 5.21 µM) | 3.12 (≈ 5.21 µM) | 3.12 (≈ 5.21 µM) | 25 (≈ 41.7 µM) | 3.12 (≈ 5.21 µM) | 400 (≈ 667 µM) | 12.5 (≈ 20.8 µM) | 200 (≈ 333 µM) | 25 (≈ 41.7 µM) | 6.64 | 4.16 | 5.55
O=C(O)c1cn(C2CC2)c2cc(N3CCNCC3)c(F)cc2c1=O [CIPROFLOXACIN] | 1.56 (≈ 4.71 µM) | – | – | – | 1.56 (≈ 4.71 µM) | 3.12 (≈ 9.43 µM) | 3.12 (≈ 9.43 µM) | – | – | – | – | 3.12 (≈ 9.43 µM) | 1.56 (≈ 4.71 µM) | – | – | – | –
OC(Cn1cncn1)(Cn1cncn1)c1ccc(F)cc1F [FLUCONAZOLE] | – | – | – | 1.56 (≈ 5.09 µM) | – | – | – | 0.78 (≈ 2.55 µM) | 0.78 (≈ 2.55 µM) | 0.78 (≈ 2.55 µM) | – | – | – | 0.78 (≈ 2.55 µM) | – | – | –
Clc1ccc(COC(Cn2ccnc2)c2ccc(Cl)cc2Cl)c(Cl)c1 (configuration not stated) [MICONAZOLE] | – | – | – | 1.56 (≈ 3.75 µM) | – | – | – | 3.12 (≈ 7.51 µM) | 3.12 (≈ 7.51 µM) | 3.12 (≈ 7.51 µM) | – | – | – | 1.56 (≈ 3.75 µM) | – | – | –
CN[C@H](CC(C)C)C(=O)N[C@H]1C(=O)N[C@@H](CC(N)=O)C(=O)N[C@H]2C(=O)N[C@H]3C(=O)N[C@H](C(=O)N[C@H](C(=O)O)c4cc(O)cc(O)c4-c4cc3ccc4O)[C@H](O)c3ccc(c(Cl)c3)Oc3cc2cc(c3O[C@@H]2O[C@H](CO)[C@@H](O)[C@H](O)[C@H]2O[C@H]2C[C@](C)(N)[C@H](O)[C@H](C)O2)Oc2ccc(cc2Cl)[C@H]1O [VANCOMYCIN] | – | 1.56 (≈ 1.08 µM) | – | – | – | 0.78 (≈ 0.538 µM) | 1.56 (≈ 1.08 µM) | – | – | – | 1.56 (≈ 1.08 µM) | 1.56 (≈ 1.08 µM) | – | – | – | – | –
